Assay results: ChEMBL document CHEMBL1121834, “Aromatic retinoic acid analogues. Synthesis and pharmacological activity” (J Med Chem, 1981)

What was measured:
Type in all cases: functional
[1] = target: T1, Ornithine decarboxylase (Mus musculus) (UniProt P00860); experiment: Inhibition of tumor promoter (TPA) -induced mouse epidermal ornithine decarboxylase (ODC) activity at 17 nmol dose level
T1 sequence (whole entry): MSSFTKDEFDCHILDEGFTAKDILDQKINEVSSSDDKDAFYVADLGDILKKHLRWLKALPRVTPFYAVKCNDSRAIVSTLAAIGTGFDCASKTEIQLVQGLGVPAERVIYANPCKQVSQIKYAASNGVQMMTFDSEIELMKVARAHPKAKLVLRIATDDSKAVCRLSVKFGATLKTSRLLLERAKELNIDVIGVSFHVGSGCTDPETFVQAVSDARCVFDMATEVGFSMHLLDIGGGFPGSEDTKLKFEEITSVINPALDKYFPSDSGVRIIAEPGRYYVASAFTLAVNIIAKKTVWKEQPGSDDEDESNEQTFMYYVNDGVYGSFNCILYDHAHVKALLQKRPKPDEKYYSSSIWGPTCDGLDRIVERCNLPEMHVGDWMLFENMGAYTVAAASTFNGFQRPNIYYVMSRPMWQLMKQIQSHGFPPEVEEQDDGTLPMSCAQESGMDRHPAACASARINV
Summary of the method: (§1)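 Retinoid applied topically to mouse skin 1 h before topical TPA (12-O-tetradecanoylphorbol 13-acetate) to induce epidermal ODC. Dorsal skin from each group of mice was pooled and ODC activity assayed in triplicate. Activity is expressed as % inhibition of TPA-induced ODC relative to TPA-only controls (mean ± SE over groups).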

[2] = target: T1, Ornithine decarboxylase (Mus musculus); experiment: Inhibition of tumor promoter (TPA) -induced mouse epidermal ornithine decarboxylase (ODC) activity at 170 nmol dose level; summary of the method: as §1
[3] = target: T1, Ornithine decarboxylase (Mus musculus); experiment: Inhibition of tumor promoter (TPA) -induced mouse epidermal ornithine decarboxylase (ODC) activity at 1.7 nmol dose level; summary of the method: as §1

Structure (SMILES) | inhibition [1] | inhibition [2] | inhibition [3]
CCOC(=O)c1ccc(/C=C(C)/C=C/C2=C(C)CCCC2(C)C)cc1C | 0% |  | 
CC1=C(/C=C/C(C)=C\c2ccc(C(=O)O)cc2)C(C)(C)CCC1 | 43% | 64% | 33%
CC1=C(/C=C/C(C)=C/C=C/c2ccccc2O)C(C)(C)CCC1 | 25% |  | 
CC1=C(/C=C/C(C)=C\C=C\c2ccccc2O)C(C)(C)CCC1 | 0% |  | 
CC1=C(/C=C/C(C)=C/C=C/c2ccccc2C(=O)O)C(C)(C)CCC1 | 7% |  | 
CC1=C(/C=C/C(C)=C/c2ccc(C(=O)O)cc2)C(C)(C)CCC1 | 77% | 87% | 62%
CCOC(=O)c1ccc(/C=C(C)/C=C/C23OC2(C)CCCC3(C)C)cc1 (stereo unspecified) | 71% |  | 
